The record followed here is ChEMBL document CHEMBL1153809, “7,7-Dimethylaporphine alkaloids from the stem of Guatteriopsis friesiana” (2009).

What all share (assay type): functional
Assay [1] deals with Escherichia coli. Briefly: Antimicrobial activity against Escherichia coli ATCC 11775 after 48 hrs by TTC staining method. The conditions noted are these: ATCC 11775, 48 h. Put shortly: (§1)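 Bacteria grown overnight at 36 °C on nutrient agar. Cells suspended in 0.85% NaCl to McFarland 0.5 (checked at 580 nm), then diluted to 10^4 CFU/mL. Broth microdilution in Mueller-Hinton broth, in duplicate. Samples tested at 1.0-0.016 mg/mL; chloramphenicol and nystatin references at 0.25-0.002 mg/mL. Incubated 36 °C for 48 h, then 0.5% TTC added. MIC is the lowest concentration inhibiting visible growth by TTC staining.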

Assay [2] relates to Micrococcus luteus. Briefly: Antimicrobial activity against Micrococcus luteus ATCC 4968 after 48 hrs by TTC staining method. The conditions noted are these: ATCC 4968, 48 h. Put shortly:
as §1

The subject of assay [3] is Pseudomonas aeruginosa. Description: Antimicrobial activity against Pseudomonas aeruginosa ATCC 13388 after 48 hrs by TTC staining method. The following applies: ATCC 13388, 48 h. Put shortly:
as §1

For assay [4], the system named is Prescottella equi. Description: Antimicrobial activity against Rhodococcus equi ATCC 6939 after 48 hrs by TTC staining method. The conditions noted are these: Rhodococcus (subgen. Prescottella) equi, ATCC 6939, 48 h. Put shortly:
as §1

The test system of assay [5] is Salmonella enterica. Briefly: Antimicrobial activity against Salmonella choleraesuis ATCC 10708 after 48 hrs by TTC staining method. The following applies: ATCC 10708, 48 h. Put shortly: as §1
Assay [6] has as its system Staphylococcus aureus. Briefly: Antimicrobial activity against Staphylococcus aureus ATCC 6538 after 48 hrs by TTC staining method. The conditions noted are these: ATCC 6538, 48 h. Put shortly: as §1
The test system of assay [7] is Staphylococcus epidermidis. Description: Antimicrobial activity against Staphylococcus epidermidis ATCC 12228 after 48 hrs by TTC staining method. The conditions noted are these: ATCC 12228, 48 h. Put shortly:
as §1

The test system of assay [8] is Bacillus subtilis. Briefly: Antimicrobial activity against Bacillus subtilis ATCC 5061 after 48 hrs by TTC staining method. The conditions noted are these: ATCC 5061, 48 h. Put shortly:
as §1

Assay [9] has as its system Enterococcus faecium. Description: Antimicrobial activity against Enterococcus faecium CCT 5079 after 48 hrs by TTC staining method. The conditions noted are these: CCT 5079, 48 h. Put shortly: as §1
Assay [10] relates to Enterococcus hirae. Description: Antimicrobial activity against Enterococcus hirae ATCC 10541 after 48 hrs by TTC staining method. The following applies: ATCC 10541, 48 h. Put shortly:
as §1

In assay [11] the test system is Candida albicans. Briefly: Antimicrobial activity against Candida albicans ATCC 10231 after 48 hrs by TTC staining method. Put shortly:
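Yeast grown on Sabouraud dextrose agar. Cells suspended in 0.85% NaCl to McFarland 0.5 (checked at 580 nm), then diluted to 10^4 CFU/mL. Mueller-Hinton broth microdilution, in duplicate. Samples tested at 1.0-0.016 mg/mL; chloramphenicol and nystatin references at 0.25-0.002 mg/mL. Incubated 48 h at 36 °C, then 0.5% TTC added. MIC is the lowest concentration preventing visible growth by TTC stain.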

In brackets after ≈: the same amount, converted by molar mass. Some results are limits rather than exact numbers.

In general, MIC refers to the smallest concentration in the dilution series that meets the test's criterion for growth inhibition.

With `O=C(N[C@H](CO)[C@H](O)c1ccc([N+](=O)[O-])cc1)C(Cl)Cl` [CHLORAMPHENICOL], the minimal inhibitory concentration (MIC) in assay [1] was 40 mg/L (≈ 124 µM); in [2] it was 50 mg/L (≈ 155 µM); in assay [3], 850 mg/L (≈ 2630 µM); in assay [4] it was 40 mg/L (≈ 124 µM); in assay [5], 60 mg/L (≈ 186 µM); in assay [6], 20 mg/L (≈ 61.9 µM). The minimal inhibitory concentration (MIC) came to 40 mg/L (≈ 124 µM) in assay [7], 20 mg/L (≈ 61.9 µM) in [8], 70 mg/L (≈ 217 µM) in assay [9] and 120 mg/L (≈ 371 µM) in [10].

As to `O=C1c2ccccc2-c2c3c(cc4ccnc1c24)OCO3` [LIRIODENINE], the MIC is above 1000 mg/L in [1]; 150 mg/L (≈ 545 µM) in assay [2]; above 1000 mg/L in assay [3]; 10 mg/L (≈ 36.3 µM) in assay [4]; above 1000 mg/L in assay [5]; above 1000 mg/L in [6]. For the same compound, the MIC was 500 mg/L (≈ 1820 µM) in [8]; above 1000 mg/L in assay [11] (ATCC 10231, 48 h); 150 mg/L (≈ 545 µM) in assay [9]; 600 mg/L (≈ 2180 µM) in assay [10].

Take NYSTATIN: in assay [11], the MIC was 50 mg/L.
